In ChEMBL document CHEMBL1156951, “Oxazolomycins: natural product lead structures for novel antibacterials by click fragment conjugation” (2010):
The source made the active and inactive calls. No cut-off for these calls is given here.

Assays:
Assay type in all cases: functional
Escherichia coli [1] = assay: Antibacterial activity against Escherichia coli X580 at 4 mg/ml by hole plate assay; settings: for zone of inhibition at 4000 µg/mL: read-out: DIZ
Procedure, shortened: (§1)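 Hole-plate bioassay with samples at 4 mg/ml in 7:3 DMSO/H₂O, loaded into wells of bioassay plates and incubated overnight at 37 °C. The read-out was inhibition zone diameter in mm (±1 mm).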

Staphylococcus aureus = assay: Antibacterial activity against Staphylococcus aureus NCTC 6571 at 4 mg/ml by hole plate assay; procedure, shortened: as §1
Escherichia coli [2] = assay: Antibacterial activity against Escherichia coli X580 assessed as zone of diameter per molar relative to cephalosporin
Procedure, shortened: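 Hole-plate agar diffusion: test solutions were loaded into wells of bioassay plates and incubated overnight at 37 °C. Inhibition zone diameters were measured, and relative potency was expressed as zone diameter per M of analyte against standards prepared with cephalosporin C.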

| Structure (SMILES) | diameter of the inhibition zone (DIZ) (Escherichia coli [1]) | diameter of the inhibition zone (DIZ) (Staphylococcus aureus) | zone of inhibition at 4000 µg/mL (Escherichia coli [1]) | zone of inhibition at 4000 µg/mL (Staphylococcus aureus; read-out: DIZ) | Activity (Escherichia coli [2]) |
| --- | --- | --- | --- | --- | --- |
| COC(=O)[C@]12CO[C@H](C(C)(C)C)N1C(=O)C(C)(C)[C@@]2(O)C#CCCCCO | inactive | inactive |  |  |  |
| COC(=O)[C@]12CO[C@H](C(C)(C)C)N1C(=O)C(C)(C)[C@@]2(O)C#CCCCCn1cc(CNC(=O)C(C)(C)C(O)c2ccccc2)nn1 (stereo partly drawn) |  | inactive | 14 mm |  |  |
| CCCCCCCC(O)C(C)(C)C(=O)NCc1cn(CCCCC#C[C@]2(O)C(C)(C)C(=O)N3[C@@H](C(C)(C)C)OC[C@@]32C(=O)OC)nn1 (stereo partly drawn) |  | inactive | 14 mm |  |  |
| COC(=O)[C@]12CO[C@H](C(C)(C)C)N1C(=O)C(C)(C)[C@@]2(O)C#Cc1ccccc1 | inactive |  |  | 13 mm |  |
| COC(=O)[C@]1(CO)NC(=O)C(C)(C)[C@@]1(O)C#CCCCCn1cc(CNC(=O)C(C)(C)C(O)CCCCc2ccccc2)nn1 (stereo partly drawn) |  | inactive | 14 mm |  |  |
| CC1(C)C(=O)N[C@@](CO)(C(=O)O)[C@]1(O)C#Cc1ccccc1 | inactive | inactive |  |  |  |
| COC(=O)[C@]1(CO)NC(=O)C(C)(C)[C@@]1(O)CCCCCc1cc(CNC(=O)C(C)(C)C(O)CCCCc2ccccc2)on1 (stereo partly drawn) |  | inactive | 14 mm |  | 0.1% |
| COC(=O)[C@]12CO[C@H](C(C)(C)C)N1C(=O)C(C)(C)[C@@]2(O)C#CCCCCn1cc(CNC(=O)C(C)(C)C(O)CCCCc2ccccc2)nn1 (stereo partly drawn) |  | inactive | 13 mm |  |  |
| COC(=O)[C@]1(CO)NC(=O)C(C)(C)[C@@]1(O)C#Cc1ccccc1 | inactive | inactive |  |  |  |
| COC(=O)[C@]12CO[C@H](C(C)(C)C)N1C(=O)C(C)(C)[C@@]2(O)C#CCCCCBr |  | inactive | 14 mm |  | 0.05% |
| CCCCCCCC(O)C(C)(C)C(=O)NCc1cc(CCCCC[C@]2(O)C(C)(C)C(=O)N3[C@@H](C(C)(C)C)OC[C@@]32C(=O)OC)no1 (stereo partly drawn) | inactive | inactive |  |  |  |
| CCCCCCCC(O)C(C)(C)C(=O)NCc1cc(CCCCC[C@]2(O)C(C)(C)C(=O)N[C@@]2(CO)C(=O)OC)no1 (stereo partly drawn) |  | inactive | 17 mm |  | 0.2% |
| CCCCCCCC(O)C(C)(C)C(=O)NCc1cn(CCCCC#C[C@]2(O)C(C)(C)C(=O)N[C@@]2(CO)C(=O)OC)nn1 (stereo partly drawn) | inactive | inactive |  |  |  |
| COC(=O)[C@]1(CO)NC(=O)C(C)(C)[C@@]1(O)C#CCNC(=O)C(C)(C)C(O)c1ccccc1 (stereo partly drawn) | inactive | inactive |  |  |  |
| COC(=O)[C@]1(CO)NC(=O)C(C)(C)[C@@]1(O)CCCCCc1cc(CNC(=O)C(C)(C)C(O)c2ccccc2)on1 (stereo partly drawn) |  | inactive | 13 mm |  |  |
| CCCCCCCCC#C[C@]1(O)C(C)(C)C(=O)N[C@@]1(CO)C(=O)OC | inactive | inactive |  |  |  |
| COC(=O)[C@]12CO[C@H](C(C)(C)C)N1C(=O)C(C)(C)[C@@]2(O)C#CCNC(=O)C(C)(C)C(O)c1ccccc1 (stereo partly drawn) |  | inactive | 17 mm |  | 0.1% |
| COC(=O)[C@]12CO[C@H](C(C)(C)C)N1C(=O)C(C)(C)[C@@]2(O)CCCCCCO | inactive | inactive |  |  |  |
| COC(=O)[C@]1(CO)NC(=O)C(C)(C)[C@@]1(O)C#CCCCCn1cc(CNC(=O)C(C)(C)C(O)c2ccccc2)nn1 (stereo partly drawn) |  | inactive | 15 mm |  |  |
| COC(=O)[C@]12CO[C@H](C(C)(C)C)N1C(=O)C(C)(C)[C@@]2(O)CCCCCc1cc(CNC(=O)C(C)(C)C(O)c2ccccc2)on1 (stereo partly drawn) | inactive | inactive |  |  |  |
| COC(=O)[C@]12CO[C@H](C(C)(C)C)N1C(=O)C(C)(C)[C@@]2(O)CCCCCc1cc(CNC(=O)C(C)(C)C(O)CCCCc2ccccc2)on1 (stereo partly drawn) |  | inactive | 15 mm |  |  |
| CCCCCCCCC#C[C@]1(O)C(C)(C)C(=O)N2[C@@H](C(C)(C)C)OC[C@@]21C(=O)OC | inactive | inactive |  |  |  |
